Screen size: about 2,500 compounds; about 1,200 (48%) were called active.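 Rule for the calls: active = mean activation above the low control average plus 3 SD, as set in the primary screen (cut at about 12% in these data); inactive = the rest.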 The set was probably picked from earlier hits. This is one part of the list.
molecular target: Troponin I, cardiac muscle (Homo sapiens) + Troponin T, cardiac muscle (Homo sapiens) + Troponin C, slow skeletal and cardiac muscles (Homo sapiens) (UniProt P19429+P45379+P63316); test: calcium sensitizers of cardiac thin filaments – biochemical, IANBD-TnC fluorescence, triplicate, confirmation (AID 504383); conditions: IANBD-labeled cardiac RTF, Ca2+ sensitivity fluorescence; at 7.2 µM; active compounds read high; scaled from EC20 to saturating calcium; tested at EC20 calcium, 0.472 mM;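 note: 0% = DMSO at 0.472 mM calcium and 100% = DMSO at 2.9 mM calcium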
Method in brief: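 Material: labelled regulated thin filaments; Reagent: 0.472 mM calcium; Incubation: 15 min compound incubation with filaments at 25 °C; Detection: filament fluorescence intensity; Evaluation: fluorescence increase normalised to calcium controls; Benchmarks: low control EC20 calcium, high control EC100 calcium.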

Row | SMILES | activation
1 | CCCC1C(c2ccccc2)C(C#N)(C#N)C2(C#N)CC1(N)NC2=O (centres undefined) | 10.5% (inactive)
2 | O=C(c1c[nH]c(C(=O)C(Cl)(Cl)Cl)c1)c1c(F)cccc1F | 3920% (active)
3 | COc1ccccc1C(=O)Oc1ccc2c(c1)O/C(=C\c1ccncc1)C2=O | 31.6% (active)
4 | CCn1c(O)c(/C=N/NC(=O)c2ccncc2)c(=O)n(CC)c1=S | 10.1% (inactive)
5 | Cn1c(=O)c(NCCc2ccccc2)c2c3c(cccc31)C(=O)c1ccccc1-2 | 2.98% (inactive)
6 | O=C1C=C(NCc2ccco2)CC(c2ccc(Cl)cc2)C1 (centres undefined) | 4.86% (inactive)
7 | COCCn1c(-c2ccc(C)cc2)nc2oc3cc(OC)ccc3c(=O)c2c1=O | 10.7% (inactive)
8 | COc1ccc(-[n+]2c(C)cc(/C=C3\Sc4ccccc4N3C)cc2C)cc1 | 249% (active)
9 | CN(C)c1ccc(/C=C2\Oc3ccc(C#Cc4cccc(N)c4)cc3C2=O)cc1 | 4.36% (inactive)
10 | O=C(CSC1=NS(=O)(=O)c2ccccc2N1)N1CCCCC1 | 68.3% (active)
11 | Cc1cc2cc(C=C(C#N)C#N)c(Cl)nc2cc1C | 1.28% (inactive)
12 | CCC(CC)C(=O)c1c[nH]c(C(=O)N2CCN(c3ccccc3F)CC2)c1 | 60.8% (active)
13 | CC1CC(C)CN(C(=O)Cn2c(-c3nonc3N)nc3ccccc32)C1 (centres undefined) | 4.8% (inactive)
14 | CCN1CCN(Cc2c(O)ccc3c2O/C(=C\C=C\c2ccccc2OC)C3=O)CC1 | 8.36% (inactive)
15 | Cc1ccc(-n2nnnc2-c2cnc3cc4c(cc3c2C)OCO4)cc1 | 4.93% (inactive)
16 | O=C(c1ccc(=O)[nH]c1)N(Cc1ccco1)C1(C(=O)NC2CCCCC2)CCCCC1 | 8.99% (inactive)
17 | O=C(c1cccs1)N1CCN=C1SCc1cccc(F)c1 | 0.56% (inactive)
18 | COc1cccc(CC(NC(C)=O)C(=O)NC2CCN(c3nc(C)cc(C)c3C#N)CC2)c1OC (centres undefined) | 34% (active)
19 | COC(=O)c1cc(-c2cccc(OC)c2)n[nH]1 | 16.6% (active)
20 | Cc1c(Br)c(C(=O)N2CCc3ccccc32)nn1C | 3.1% (inactive)

Row | SMILES | activation
21 | O=C(CNC(=O)C12CC3CC(CC(C3)C1)C2)OCC(=O)N1CCCCC1 | 11.6% (inactive)
22 | Cc1cc(C(=O)O)ccc1-c1ccc(/C=C2\SC(=O)N(CC(=O)Nc3ccc4c(c3)OCO4)C2=O)o1 | 11.4% (inactive)
23 | O=C(Nc1nccs1)C1CCN(S(=O)(=O)c2ccccc2)CC1 | 1030% (active)
24 | S=C(Nc1cc(Cl)ccc1Oc1ccccc1)N1CCN(c2ccccn2)CC1 | 102% (active)
25 | COc1ccc(CC(=O)NNC(=O)c2ccncc2)cc1 | 8.9% (inactive)
26 | Cc1nn(Cc2c(F)c(F)c(F)c(F)c2F)c(C)c1NC(=O)c1nn(C)c(C)c1Br | 9.42% (inactive)
27 | Nc1ccc2nc3c(=O)n(C4CCCCC4)c(=O)[nH]c3nc2c1 | 16.6% (active)
28 | COC(=O)c1cc2c(cc1NC(=O)CSCCc1ccccn1)OCO2 | 7.4% (inactive)
29 | Cc1ccc(NC(=O)CSc2nnc(-c3cccnc3)s2)cc1 | 678% (active)
30 | Cc1cccc(NC2=Nc3ccccc3N3C2=Nc2c(c(C)nn2-c2ccccc2)C3c2ccc(O)c(O)c2)c1 (centres undefined) | 362% (active)
31 | Fc1ccc(-c2nnc(-c3ccc(Cl)cc3Cl)o2)cc1 | 54% (active)
32 | CCN(CC)c1ccc(/C=N/OCC(=O)Nc2cccc(C)c2)cc1 | 19.6% (active)
33 | CC1=N/C(=C/c2ccc([N+](=O)[O-])cc2)C(=O)N1c1ccc(Cl)cc1Cl | 6.42% (inactive)
34 | CC(CC(=O)N1CCc2ccccc21)n1cccn1 (centres undefined) | 5.25% (inactive)
35 | N#Cc1ccccc1OCC(=O)OCC(=O)c1ccc2c(c1)NC(=O)CO2 | 21.9% (active)
36 | CN(C)C(CNC(=O)CSc1nc2ccccc2c(=O)n1Cc1ccco1)c1ccccc1 (centres undefined) | 12.1% (active)
37 | CCCCCCC(=O)N/N=C/c1ccco1 | 7.23% (inactive)
38 | CC(=O)NCC(O)c1ccc([N+](=O)[O-])cc1 (centres undefined) | 7.74% (inactive)
39 | COc1ccc(-n2c(O)c(/C=N/NS(=O)(=O)c3cc(C)ccc3C)c3ccccc3c2=O)cc1OC | 10.9% (inactive)
40 | CCCCCCNC(=O)C(C#N)c1nc2ccccc2nc1N1CCCC1 (centres undefined) | 5.18% (inactive)

Row | SMILES | activation
41 | Cc1cc(Br)ccc1SCC(=O)OCC(=O)Nc1ccccc1C#N | 9.13% (inactive)
42 | COc1ccc(OC)c(NC(=O)CNC(=O)Cn2c(C)cc3ccccc3c2=O)c1 | 3680% (active)
43 | COc1ccccc1-c1nnc(SCc2nc3ccccc3s2)n1C | 29.9% (active)
44 | CCOC(=O)c1c(NC(=S)N2CCN(C)CC2)sc2c1CCN(C(=O)OCC)C2 | 7.96% (inactive)
45 | CCC12OC(=N)C(C#N)(C1C)C(C#N)(C#N)C(c1ccccc1)O2 (centres undefined) | 2.9% (inactive)
46 | N#CC1=C(N)SC(N)=C(C#N)C1c1cccc(O)c1 | 6.27% (inactive)
47 | CCn1cc(C(=O)NCCC(=O)NCCO)c(=O)c2cc3c(cc21)OCO3 | 57.2% (active)
48 | O=C(NCc1ccc(OC(F)(F)F)cc1)c1cccc2c1C(=O)c1ccc(N3CCCCC3)cc1S2(=O)=O | 17.5% (active)
49 | NS(=O)(=O)c1ccc(NCc2c(F)cccc2Cl)cc1 | 45.6% (active)
50 | Cc1ccccc1S(=O)(=O)Cc1ccc(C(=O)NCCN(C)Cc2ccccc2)o1 | 28.6% (active)
51 | O=C(NCCc1ccccc1)c1ccc(Cl)nc1 | 16.1% (active)
52 | COc1ccc(OC)c(/C=C2\N=C(c3ccccc3)OC2=O)c1 | 33.8% (active)
53 | CCCC(CCC(=O)Nc1ccc(S(N)(=O)=O)cc1)C(=O)O (centres undefined) | 8.1% (inactive)
54 | CC(C)(CN1CCc2ccccc2C1)NS(=O)(=O)c1ccc(Cl)cc1 | 2.24% (inactive)
55 | CCc1ccc2c(COC(=O)CNS(=O)(=O)c3ccc(NC(C)=O)cc3)cc(=O)oc2c1 | 34.8% (active)
56 | COc1[nH]c(/N=C/c2ccccc2)c(C#N)c1C#N | 7.9% (inactive)
57 | CCOc1ccccc1N1CCN(CC(=O)N(CC(C)C)c2c(N)n(CC(C)C)c(=O)[nH]c2=O)CC1 | 35.3% (active)
58 | Cc1nc(Cl)c2c(n1)NC1=C(O2)C(=O)CCC1 | 10.5% (inactive)
59 | Cc1ccc(N2C(=O)c3cccc4c(N)ccc(c34)C2=O)c2cccnc12 | 9.53% (inactive)
